Our source for the MIC values is ChEMBL document CHEMBL1629643, “Naturally occurring Class A ss-lactamases from the Burkholderia cepacia complex” (Antimicrob Agents Chemother, 2009).

One may read the MIC as the smallest concentration in the dilution series that meets the test's criterion for growth inhibition.

What all share (format): functional
The test system of test [1] is Burkholderia cenocepacia. Kind of test: Antimicrobial activity against Burkholderia cenocepacia 07-34 expressing beta-lactamase PenB1. In a few lines:
(§1)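 MICs measured by broth microdilution and by Etest on clinical B. cenocepacia isolates grown for 18 h in Trypticase soy broth (30°C and 37°C). Susceptibility was read against CLSI guidelines.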

The test system of test [2] is Burkholderia cenocepacia. Kind of test: Antimicrobial activity against Burkholderia cenocepacia 09-54 expressing beta-lactamase PenB2. The procedure, abridged:
as §1

Test [3] deals with Burkholderia cenocepacia. Briefly: Antimicrobial activity against Burkholderia cenocepacia 212 expressing beta-lactamase PenB3. The procedure, abridged: as §1
Test [4] concerns Burkholderia cenocepacia. Briefly: Antimicrobial activity against Burkholderia cenocepacia 5007902 expressing beta-lactamase PenB4. The procedure, abridged:
as §1

Test [5] deals with Burkholderia cenocepacia. Briefly: Antimicrobial activity against Burkholderia cenocepacia 07-34 expressing beta-lactamase PenB1 in presence of 4 ug/ml beta-lactamase inhibitor clavulanic acid. In a few lines: (§2)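 Cultured in Trypticase soy broth at 30°C and 37°C for 18 h. MICs by broth microdilution and Etest, read against CLSI guidelines.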
The subject of test [6] is Burkholderia cenocepacia. Kind of test: Antimicrobial activity against Burkholderia cenocepacia 09-54 expressing beta-lactamase PenB2 in presence of 4 ug/ml beta-lactamase inhibitor clavulanic acid. The procedure, abridged:
as §2

Test [7] relates to Burkholderia cenocepacia. Briefly: Antimicrobial activity against Burkholderia cenocepacia 212 expressing beta-lactamase PenB3 in presence of 4 ug/ml beta-lactamase inhibitor clavulanic acid. In a few lines: as §2
For test [8], the system named is Burkholderia cenocepacia. Kind of test: Antimicrobial activity against Burkholderia cenocepacia 5007902 expressing beta-lactamase PenB4 in presence of 4 ug/ml beta-lactamase inhibitor clavulanic acid. The procedure, abridged:
as §2

Test [9] deals with Escherichia coli. Briefly: Antimicrobial activity against Escherichia coli TOP10 harboring beta-lactamase PenB1. In a few lines:
(§3)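 MICs by broth microdilution and Etest, interpreted per CLSI guidelines. Strains tested were host E. coli TOP10, and TOP10 carrying pBcSau13 (pBK-CMV vector, kanamycin-resistant) holding a Sau3AI fragment of B. cenocepacia 212 DNA that encodes PenB1.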

In test [10] the test system is Escherichia coli. Briefly: Antimicrobial activity against Escherichia coli TOP10 harboring beta-lactamase PenB1 in presence of 4 ug/ml beta-lactamase inhibitor clavulanic acid. In a few lines: (§4)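 E. coli TOP10 host, either plain or carrying the pBK-CMV clone pBcSau13 with the B. cenocepacia 212 insert. MICs by broth microdilution and Etest, read against CLSI guidelines.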

In test [11] the test system is Escherichia coli. Kind of test: Antimicrobial activity against Escherichia coli TOP10. The procedure, abridged: as §3
In test [12] the test system is Escherichia coli. Briefly: Antimicrobial activity against Escherichia coli TOP10 in presence of 4 ug/ml beta-lactamase inhibitor clavulanic acid. The procedure, abridged: as §4

Converted amounts (≈) assume the structure as drawn.

For the compound `CO/N=C(\C(=O)N[C@@H]1C(=O)N2C(C(=O)[O-])=C(C[N+]3(C)CCCC3)CS[C@H]12)c1csc(N)n1`, the MIC worked out at 32 µg/mL (≈ 66.6 µM) in test [1], 64 µg/mL (≈ 133 µM) in test [2], 64 µg/mL (≈ 133 µM) in [3] and 1 µg/mL (≈ 2.08 µM) in [4].

Turning to `CC1(C)S[C@@H]2[C@H](NC(=O)[C@H](N)c3ccc(O)cc3)C(=O)N2[C@H]1C(=O)O` [AMOXICILLIN], the MIC in [1] worked out at 512 µg/mL (≈ 1400 µM); in test [5], 512 µg/mL; in test [2], 512 µg/mL (≈ 1400 µM); in [6], 512 µg/mL; in [3] it was 512 µg/mL (≈ 1400 µM); in test [7] it was 512 µg/mL. The MIC came out at 512 µg/mL (≈ 1400 µM) in test [4]; 512 µg/mL in test [8]; 512 µg/mL (≈ 1400 µM) in test [9]; 16 µg/mL in [10]; 4 µg/mL (≈ 10.9 µM) in test [11]; 4 µg/mL in [12].

For the compound `C[C@H]1[C@H](NC(=O)/C(=N\OC(C)(C)C(=O)O)c2csc(N)n2)C(=O)N1S(=O)(=O)O` [AZTREONAM], the minimum inhibitory concentration (MIC) in test [1] amounted to 4 µg/mL (≈ 9.19 µM); in [2], 512 µg/mL (≈ 1180 µM); in test [3], 512 µg/mL (≈ 1180 µM); in [4], 16 µg/mL (≈ 36.7 µM); in [9], 0.5 µg/mL (≈ 1.15 µM).

On to `CO/N=C(\C(=O)N[C@@H]1C(=O)N2C(C(=O)O)=C(COC(C)=O)CS[C@H]12)c1csc(N)n1` [CEFOTAXIME], for which the MIC in test [1] amounted to 1 µg/mL (≈ 2.2 µM); in [2], 512 µg/mL (≈ 1120 µM); in test [3] it was 512 µg/mL (≈ 1120 µM); in test [4], 4 µg/mL (≈ 8.78 µM); in [9], 0.25 µg/mL (≈ 0.549 µM); in test [11], 0.06 µg/mL (≈ 0.132 µM).

As to `CO[C@@]1(NC(=O)Cc2cccs2)C(=O)N2C(C(=O)O)=C(COC(N)=O)CS[C@@H]21` [CEFOXITIN], the MIC came to 512 µg/mL (≈ 1200 µM) in [1]; 512 µg/mL (≈ 1200 µM) in [2]; 512 µg/mL (≈ 1200 µM) in test [3]; 512 µg/mL (≈ 1200 µM) in test [4]; 8 µg/mL (≈ 18.7 µM) in test [9]; 8 µg/mL (≈ 18.7 µM) in test [11].
